UHRF1 binding: UHRF1 methyl-DNA binding inhibition; Q96T88; hit rate 0.75% among 370,000; AID 687016; inhibition, % at 4.4 µM; UHRF1 binding to methylated oligo, TR-FRET; in the data active means inhibition above about 21%;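 further: UHRF1 SRA domain binding a hemimethylated CpG hairpin DNA probe; 0% = median of test compound wells and 100% = reference inhibitor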
rCAG RNA binder: binds r(CAG) RNA repeats; AID 651821; hit rate 1.3% among 370,000; inhibition, % at 3 µM; r(CAG) RNA repeat, TO-PRO-1 dye displacement fluorescence;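 active means inhibition above the plate cutoff, the mean of all test compounds on that plate plus 3 SD, cut at about 35% in these data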;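 further: 0% = DMSO alone and 100% = 100 µM mitoxantrone as full dye displacement; higher means more dye released from RNA so lower well fluorescence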
MBD2 inh: blocks human MBD2 binding to methylated DNA; hit rate 0.31% among 370,000; inhibition, % at 4.4 µM; TR-FRET, MBD2 binding to methylated oligonucleotide; Q9UBB5; in the data active means inhibition above about 13%
LEDGF integ inh: blocks HIV-1 LEDGF/p75-dependent DNA integration. hit rate 0.64% among 370,000. AID 743269. inhibition, % at 3.7 µM. TR-FRET IN-LEDGF/p75 DNA integration, Eu/Cy5;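 active means inhibition above the screen-wide mean plus 3 SD, cut at about 13% in these data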;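 further: signal is the Cy5 over europium emission ratio at 671 and 618 nm; 0% = plate median of compound wells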
CSN deneddyl inh: blocks human CSN-mediated cullin deneddylation. Purified CSN, SCF-Nedd8-OG deneddylation, fluorescence polarization. inhibition, % at 12.5 µM. hit rate 0.38% among 360,000;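 active means pattern-corrected inhibition above about 35%, with an unprinted fluorescence ratio check between 0.5 and 1.5, limit read from the data, passing the limit was not always enough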;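 further: 0% = enzyme with substrate and 100% = substrate without enzyme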
Target sequence (Q92905 whole entry, looked up, one chain of several): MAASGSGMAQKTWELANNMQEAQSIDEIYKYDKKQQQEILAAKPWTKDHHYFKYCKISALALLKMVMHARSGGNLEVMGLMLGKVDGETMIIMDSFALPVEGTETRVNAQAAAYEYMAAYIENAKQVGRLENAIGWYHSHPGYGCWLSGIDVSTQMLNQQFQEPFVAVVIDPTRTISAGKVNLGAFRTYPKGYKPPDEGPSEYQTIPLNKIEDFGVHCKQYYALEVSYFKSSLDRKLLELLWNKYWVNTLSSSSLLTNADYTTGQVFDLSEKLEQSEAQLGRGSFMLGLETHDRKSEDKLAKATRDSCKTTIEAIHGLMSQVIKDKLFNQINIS
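test system = HEK293T-derived human Csn5 enzyme | amount = 0.24 nM Csn5 enzyme, final concentration | medium = Tris/NaCl/DTT buffer, pH 7.5 | schedule = 90 min reaction at room temperature | signal = FP | evaluation = inhibition of Csn5 cleavage, % | compound dosing = single dose of 12.5 µM compound with 0.25% DMSO | probe or stimulus = 10 nM SCFSkp2-Nedd8OG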
ATG4B inh: inhibitors of human ATG4B cysteine protease; Q9Y4P1; ATG4B cleavage of LC3-PLA2, NBD-HPC fluorescence, 1 h; inhibition, % at 8.33 µM; hit rate 0.51% among 340,000; AID 504462; in the data active means inhibition above about 40%
IN multimer up: activates HIV-1 integrase multimerization in LEDGF counter-screen; hit rate 17% among 2,000; activation, % at 7.7 µM; shares compounds with LEDGF integ inh; TR-FRET HIV-1 integrase multimerization, biochemical; in the data active means activation above about 8.9%
TR-FRET interf: TR-FRET optical interference, LEDGF/p75 integration counter-screen; inhibition, % at 7.7 µM; TR-FRET optical interference counterscreen, HIV-1 IN multimerization; 2,000 tested, under 10 active; AID 1053135; shares compounds with LEDGF integ inh;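 active means inhibition above the mean over all tested compounds plus 3 SD, which no compound reached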;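 further: 0% = integrase with antibodies and DMSO and 100% = antibodies without integrase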
LEDGF integ conf: confirmation of HIV-1 LEDGF/p75-dependent integration inhibitors; shares compounds with LEDGF integ inh; TR-FRET LEDGF/p75-dependent HIV-1 integration, biochemical; inhibition, % at 3.7 µM; hit rate 36% among 2,000; AID 1053136; in the data active means inhibition above about 14%
Numbers without * were called inactive; · = not tested or not shown. Shown are actives, neighbours in structure and some others; about 3.1% of the full set was active somewhere.

SMILES	UHRF1 binding	rCAG RNA binder	MBD2 inh	LEDGF integ inh	CSN deneddyl inh	ATG4B inh	IN multimer up	TR-FRET interf	LEDGF integ conf
Cc1nc2ccc(S(=O)(=O)NCC(=O)N(C)Cc3ccccc3Cl)cc2s1	3	0	4	-1	·	·	·	·	·
COCc1cc(N2CCN(C(=O)OC(C)(C)C)C[C@H]2C)ccc1N1CC[C@@H](O)C1	1	11	6	14*	·	·	5	-18	0
Oc1ccc2ccccc2c1C=Nc1ccc(N2CCOCC2)cc1	-5	-4	-15	28*	·	-11	2	-9	-1
COC(=O)[C@]12C[C@H](CC(=O)NCc3cccs3)C(=O)N(Cc3ccccc3)C1=C[C@H](COCc1ccccc1)O[C@@H]2C	0	7	1	-6	·	·	·	·	·
Cc1c(N2C(=O)CSC2c2ccccc2)c(=O)n(-c2ccccc2)n1C (stereo unspecified)	2	-2	-1	-1	-2	-7	·	·	·
CN(C)S(=O)(=O)c1cccc(NC(=S)N/N=C/c2ccc(O)c(O)c2O)c1	15	59*	4	55*	-1	-3	19*	-67	41*
C[C@H](NS(=O)(=O)c1ccc([N+](=O)[O-])cc1)C(=O)NCCNC(=O)[C@@H](C)NS(=O)(=O)c1ccc([N+](=O)[O-])cc1	2	·	2	-1	·	·	·	·	·
O=C(COc1ccccc1[N+](=O)[O-])Nc1ccc(NC(=O)c2cc3ccccc3o2)cc1	1	0	-3	2	17	-2	·	·	·
Cc1ccc(S(=O)(=O)/N=C2/NC(=O)/C(=C/c3ccncc3)S2)cc1	-3	4	-11	1	·	·	·	·	·
C/C(=N/NC(=O)c1cc(O)c(O)c(O)c1)c1ccc([N+](=O)[O-])cc1	22*	14	5	31*	8	1	19*	-98	51*
COc1cccc(CN[C@@H]2CC[C@@]34CCCN3C(=O)CCC[C@H]4C2)c1	-1	·	4	-2	·	·	·	·	·
COc1ccc(-c2ccc3c(c2)S(=O)(=O)c2cccc(C(=O)NCc4ccccc4Cl)c2C3=O)cc1OC	2	22	10	-1	14	4	·	·	·
CCOC(=O)N1CCN(C(=O)CCc2ccccc2)CC1	3	-5	-6	56*	-4	-2	6	-29	0
COC(=O)[C@]12CCCCC=C1N(Cc1cccc3ccccc13)C(=O)[C@H](CC(=O)N1CCCCC1)C2	13	3	2	82*	-5	·	0	-1	3
C[C@H](CO)N1C[C@H](C)[C@@H](CN(C)S(=O)(=O)c2cccs2)Oc2c(NC(=O)NC3CCCCC3)cccc2C1=O	0	10	-6	18*	2	-3	0	-2	1
O=S1(=O)CC(N2CCSCC2)CN1Cc1cn(Cc2ccc(C(F)(F)F)cc2)nn1 (stereo unspecified)	6	-1	-3	4	-2	·	·	·	·
Cn1nnc(NC(=O)c2ccc([N+](=O)[O-])cc2Cl)n1	0	-1	2	51*	-1	-12	1	-3	-6
Cc1ccc(-c2nc3ccc(Br)cn3c2CC(C)(C)C)cc1	20	3	-3	0	2	·	·	·	·
CCCCSc1nc2c(cc1C#N)CCC2	-5	1	-6	1	4	8	·	·	·
Cc1ccc(-c2[nH]ncc2/C=N/n2c(COc3ccccc3)nc3ccccc3c2=O)cc1	-1	8	-6	0	-13	-9	·	·	·
CCOc1cc(/C=C2\C(=O)N(CCC#N)N=C2C)ccc1OCC(N)=O	15	1	5	15*	-3	3	-3	10	-1
Cc1ccc(C=Nc2ccc(N(C)C)cc2)o1	1	9	-11	15*	-1	-1	1	-2	4
COc1ccc(CN2CCN(c3ccccc3OC)CC2)cc1OC	1	-7	2	3	1	2	·	·	·

From PubChem
